Screening results: PubChem, The Scripps Research Institute Molecular Screening Center
PRMT1 inh: inhibitors of human PRMT1. Q99873. recombinant PRMT1, activity-based probe fluorescence polarization. inhibition, % at 2.79 µM. 370,000 tested, 1.3% active. AID 652257;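 active means inhibition above about 21% made by adding two undisclosed values, limit read from the data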
Target sequence (Q99873 whole entry, looked up): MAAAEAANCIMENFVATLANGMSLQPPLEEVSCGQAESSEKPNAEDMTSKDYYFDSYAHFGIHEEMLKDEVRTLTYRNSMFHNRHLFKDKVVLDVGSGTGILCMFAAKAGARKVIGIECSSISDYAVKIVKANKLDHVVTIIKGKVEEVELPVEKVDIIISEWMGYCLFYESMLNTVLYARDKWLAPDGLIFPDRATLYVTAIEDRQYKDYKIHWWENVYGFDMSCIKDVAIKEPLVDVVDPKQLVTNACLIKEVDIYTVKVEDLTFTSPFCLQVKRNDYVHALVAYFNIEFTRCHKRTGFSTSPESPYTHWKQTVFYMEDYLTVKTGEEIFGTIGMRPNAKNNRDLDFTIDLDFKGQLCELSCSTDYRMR
TCR-CD3 inh: inhibitors of human TCR-CD3 interaction. TAMRA-labeled TCR probe fluorescence, biochemical. 360,000 tested, 0.37% active. inhibition, % at 9.4 µM; in the data active means inhibition above about 19%;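 further: recombinant mutant TCR 2C K166C tagged with TAMRA read by polarization; 0% = receptor in buffer alone and 100% = receptor with positive control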
mABHD4 FP: ABHD4 (mouse) inhibition, primary FP screen; Q8VD66; purified mABHD4, FP-Rh probe fluorescence polarization; inhibition, % at 8.92 µM; 370,000 tested, 0.54% active; AID 720543;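 active means inhibition exceeding the mean over every tested compound plus 3 SD, cut at about 30% in these data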;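 further: 0% = plate median of compound wells and 100% = S159A mutant with DMSO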
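Test system: mABHD4 protein; Read-out basis: % inhibition; Incubation: 45 min + 60 min at 25 °C; Repeats: single replicate; Technique: fluorescence polarization with parallel and perpendicular emission, 525/598 nm; Compound: 8.92 µM, single dose; Benchmarks: full inhibition S159A mutant plus DMSO, zero as sample-well median.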
rCAG RNA binder: molecules binding r(CAG) RNA repeats | r(CAG) RNA repeat, TO-PRO-1 dye displacement fluorescence | inhibition, % at 3 µM | 370,000 tested, 1.3% active;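 active means inhibition above the plate cutoff, the mean of all test compounds on that plate plus 3 SD, cut at about 35% in these data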;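 further: 0% = DMSO alone and 100% = 100 µM mitoxantrone as full dye displacement; higher means more dye released from RNA so lower well fluorescence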
HTRA1 inhibitor: inhibitors of human serine peptidase HTRA1; 340,000 tested, 0.5% active; recombinant HTRA1, FP-rhodamine activity-based probe, fluorescence polarization; Q92743; inhibition, % at 5.96 µM; AID 504803; in the data active means inhibition above about 36%;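 further: 0% = enzyme with DMSO and 100% = wells lacking enzyme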
SIAE inh: inhibitors of human sialic acid acetylesterase SIAE; Q9HAT2; SIAE FP-Rh probe binding, fluorescence polarization; inhibition, % at 9.66 µM; 370,000 tested, 0.69% active;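 active means inhibition above a cutoff: mean of compounds within the control limits plus 3 SD of those, cut at about 17% in these data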;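 further: 0% = plate median of compound wells and 100% = probe without SIAE protein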
ABHD4 confirm: ABHD4 (mouse) inhibition, FP confirmation. shares compounds with mABHD4 FP. purified mABHD4, FP-Rh probe fluorescence polarization. inhibition, % at 8.92 µM. 1,800 tested, 55% active;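 active means mean inhibition across replicates above the hit cutoff set in the primary screen, cut at about 30% in these data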;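 further: 0% = wild-type ABHD4 with DMSO and 100% = catalytically dead S159A mutant with DMSO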
SIAE confirm: human SIAE inhibition, confirmation; inhibition, % at 9.66 µM; AID 1117263; SIAE FP-Rh activity-based probe, fluorescence polarization; shares compounds with SIAE inh; 2,300 tested, 13% active;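 active means mean inhibition of the replicates above the hit cutoff set in the primary screen, cut at about 17% in these data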;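 further: 0% = SIAE with DMSO and probe and 100% = probe without SIAE; inhibitors lower polarization as more probe stays unbound to SIAE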
Starred values were filed as active, the others as inactive; nt = no result shown. The list is not random: actives were taken first. Their share in the collection is about 3.5%.

SMILES	PRMT1 inh	TCR-CD3 inh	mABHD4 FP	rCAG RNA binder	HTRA1 inhibitor	SIAE inh	SIAE confirm	others
CN(C)N1C(N)=C(C#N)C(c2ccc(F)cc2)C2=C1CCCC2=O (stereo not drawn)	-1	-5	2	-1	0	19*	5
S=C(NCc1ccc(Cl)cc1)OC1CCC12CCC(c1ccccc1)CC2 (stereo not drawn)	1	nt	-20	8	nt	-8	nt
CC(C)[C@H](N)C(=O)N1CCC[C@@H]1C(=O)N1CCC2CCN(S(=O)(=O)c3ccccc3)CC21 (stereo partly drawn)	4	nt	2	2	nt	-4	nt
COc1ccc(NC(=S)N/N=C/c2cccn2Cc2ccc(F)cc2)cc1	4	-4	6	7	-1	19*	6
Cc1ccc(NC(=O)C2CCCN(c3nnc(-n4cccc4)s3)C2)c(C)c1 (stereo not drawn)	1	nt	-2	4	nt	-4	nt
O=[N+]([O-])c1cccc(C=NNc2ccc3ccccc3n2)c1O	0	-1	37*	34	23	17*	3	ABHD4 confirm=37*
CC(COc1cccc(Cl)c1)CN1CCC(C(O)(c2ccccc2)c2ccccc2)CC1 (stereo not drawn)	-4	nt	10	3	nt	-1	nt
CCCC(=O)OC12CCCN(C1)/C(=C/c1cccc(OC)c1)C2 (stereo not drawn)	-5	nt	1	-4	nt	0	nt
COC(=O)[C@H](CC1(c2cn(S(=O)(=O)CC[Si](C)(C)C)c3ccccc23)C(=O)Nc2ccccc21)NC(=O)OC(C)(C)C (stereo partly drawn)	3	nt	-21	nt	nt	-13	nt
Cc1c(C#N)c(N)nc2c3c(sc12)NC(=O)CC3c1ccc(Cl)cc1 (stereo not drawn)	0	2	8	8	-16	13	nt
COc1ccc(NC(=O)N(C)C[C@H]2Oc3ccc(NS(=O)(=O)c4ccc(F)cc4)cc3C(=O)N([C@H](C)CO)C[C@@H]2C)cc1	-2	5	10	0	-5	18*	3
CC(C)=NNc1cc([N+](=O)[O-])cc2c1C(=O)N(C)S2=O (stereo not drawn)	13	-2	5	9	4	17*	1
C=CCNC(=O)CN(C(=O)Cc1ccc(Cl)nc1)c1cccc(Br)c1	-3	nt	4	1	nt	-5	nt
COc1ccc(/C=C2\SC(c3ccc(C)cc3)=NC2=O)cc1OC	19	3	4	22	-14	-10	nt
O=C(Nc1nc2c(Cl)ccc(Cl)c2s1)C1CC1	1	6	1	3	-11	-4	nt
O=C(O)C1(c2ccccc2)CCN(S(=O)(=O)c2ccc(F)c(F)c2)CC1	-1	-5	6	0	-1	20*	4
Cn1c(CNc2ccccc2O)nc2ccccc21	0	4	31*	9	19	19*	10	ABHD4 confirm=10
COC(=O)Cc1csc(Nc2ccc(F)c(Cl)c2)n1	1	-1	36*	1	0	22*	3	ABHD4 confirm=-2
CCc1ccccc1NCC(=O)Nc1ccc(Cl)c(C(F)(F)F)c1	-1	0	-16	5	5	27*	11
Nc1[nH]c(C(=O)c2ccc(Br)cc2)c(-c2ccc(Cl)cc2[N+](=O)[O-])c1C(=O)NCCc1c[nH]c2ccccc12	2	14	40*	20	nt	20*	5	ABHD4 confirm=29
CC(=O)Oc1ccc2c(=O)c(Oc3ccccc3)c(C)oc2c1OC(C)=O	15	-6	42*	6	34	-6	nt	ABHD4 confirm=-8
CCC(NC(=O)c1ccc2c(c1)c(C)c(C)n2Cc1ccc(-c2ccccc2C#N)cc1)c1ccccc1 (stereo not drawn)	2	nt	-42	17	nt	-9	nt
CCc1nnc(NS(=O)(=O)c2ccc(NS(=O)(=O)c3ccccc3[N+](=O)[O-])cc2)s1	0	5	-1	12	-4	7	nt
COc1ccc(NC(=O)C(C)(C)Oc2ccc(Cl)cc2)cn1	1	-1	-3	-5	-7	4	nt
Brc1ccc(-c2ccc(/C=N/Nc3nc4ccccc4[nH]3)o2)cc1	4	-1	32*	25	10	19*	34*	ABHD4 confirm=59*
SMILES	PRMT1 inh	TCR-CD3 inh	mABHD4 FP	rCAG RNA binder	HTRA1 inhibitor	SIAE inh	SIAE confirm	others
CN(C)c1ccc(NC(=S)Nc2ccc3c(c2)c(=O)n(C)n3-c2ccc(C(C)(C)C)cc2)cc1	8	-8	31*	12	nt	20*	8	ABHD4 confirm=45*
Nc1nc(-c2ccc(Br)cc2)cs1	-1	-3	-1	1	-8	3	nt
CCOc1ccc(-n2c(SCc3cccc4ccccc34)nnc2-c2ccc(C)cc2)cc1	-1	nt	-7	8	nt	7	nt
COc1cc2ccc(=O)oc2c(O)c1O	5	11	32*	-1	11	26*	15	ABHD4 confirm=6
CN1CCN(Cc2c(O)ccc3occ(C(=O)c4ccccc4)c23)CC1	2	6	3	-5	7	0	nt
CC[C@]12c3[nH]c4cc(-c5ccco5)ccc4c3CCN1C(=O)[C@@H](CC(=O)NCC13CC4CC(CC(C4)C1)C3)C[C@@H]2C(=O)N1CCN(C(=O)c2ccco2)CC1	7	-7	22	17	-9	18*	0
O=C1C=C(N2CCOCC2)c2ccccc2C1=O	4	1	24	6	21	-10	nt
[O-][n+]1c2c(c3c4non(O)c4ccc31)CCCC2	1	8	35*	12	20	31*	28*	ABHD4 confirm=27
CC1(c2ccc(Cl)cc2Cl)NC(=O)N(CC(=O)Nc2ccc3[nH]c(=O)[nH]c3c2)C1=O (stereo not drawn)	-2	11	2	9	-3	24*	2
C/C(=N/NC(=O)Cc1cccs1)c1cccc([N+](=O)[O-])c1	-6	nt	0	2	nt	-1	nt
CCN(CC)CCn1c(=N)n(CCO)c2ccccc21	2	-1	2	-3	-3	21*	-7
COc1ccc(CN(C)CC(=O)Nc2ccccc2C(F)(F)F)c(OC)c1	1	7	13	0	-1	20*	1
O=S(=O)(c1ccc2ccccc2c1)N1CCCCCC1	3	-1	3	-3	-6	11	nt
COc1cccc(/C=N/NC(=O)c2cc3c(OC)ccc(OC)c3[nH]2)c1O	2	12	37*	28	25	34*	9	ABHD4 confirm=62*
CC/C(=N\Nc1ccnc2cc(Cl)ccc12)c1ccc(O)cc1	12	4	0	9	5	8	nt
Cc1cccc(NC(=O)[C@@H]2CC(=O)O[C@@H]2c2ccccc2)c1C	-3	nt	7	-1	nt	1	nt
Nc1ccccc1SC(CC(=O)c1ccccc1)c1ccccc1 (stereo not drawn)	nt	nt	nt	nt	-8	nt	nt
